Our source for the IC50 and inhibition values is ChEMBL document CHEMBL1130198, “Inhibition of tubulin polymerization by 5,6-dihydroindolo[2,1-alpha]isoquinoline derivatives” (J Med Chem, 1997).

Bounds are passed on as bounds.

The target of assay [1] is T1, Tubulin (Bos taurus, UniProt Q6B856+Q862L2+Q862F3). Nature of the assay: Inhibition of tubulin polymerization using isolated calf brain. Type of assay: functional. A digest of the protocol: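 Twice-cycled, MAP-containing calf brain microtubules depolymerized in PEMG buffer (0.8 M glutamate, pH 6.6-6.7) at 0 °C; compound in DMSO, preincubated 15 min at 37 °C, chilled, GTP added; turbidity at 350 nm over 20 min after shift from 2 to 37 °C.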

For assay [2], the system named is MDA-MB-231. Nature of the assay: Inhibition of the growth of MDA-MB 231 human breast cancer cells. Format: functional, cell-based.
A further assay addresses Tubulin (Bos taurus) (UniProt Q6B856+Q862L2+Q862F3). Nature of the assay: Inhibition of colchicine binding to tubulin. Format: functional. The note with it: concentration not given here. In short, it runs like this: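 Calf brain tubulin (prepared as for polymerization) diluted 1:10 in ice-cold PEM buffer (PIPES, EGTA, MgSO4, pH 6.6-6.7); 1 µM [3H]colchicine with 10 µM inhibitor, DMSO vehicle, 30 min at 37 °C; GTP added on ice, filtered through DEAE-cellulose, washed; tubulin-bound radioactivity by scintillation counting, tubulin-free mixtures as background. Mean of two independent experiments.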

The subject of a further assay is MCF7. Nature of the assay: Inhibition of estrogen receptor positive MCF-7 human breast cancer cell proliferation. Type of assay: functional, cell-based. A digest of the protocol: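 MCF-7 cells in EMEM with 10% FCS; treatment medium contains dextran-charcoal-treated FCS; exposure ca. 8 days; glutaraldehyde fixation, crystal violet staining, optical density read at 578 nm.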

For assay [3], the system named is MDA-MB-231. Nature of the assay: Inhibition of estrogen receptor negative MDA-MB 231 breast cancer cell proliferation. Format: functional, cell-based. The note with it: Homo sapiens. A digest of the protocol: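 MDA-MB 231 cells (hormone-independent) in McCoy-5a with 5% FCS, grown 2–3 days in 96-well plates at 37 °C, 5% CO2, then medium with test compound (DMF stock; 0.1% DMF controls) for about 4 days; glutaraldehyde fixation, 0.02% crystal violet staining, ethanol extraction, OD 578 nm versus initial density. IC50 from two independent experiments.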

Assay [4] concerns the target Tubulin alpha chain (Bos taurus) (UniProt P81947). Nature of the assay: Inhibition of colchicine binding to tubulin. Particulars: concentration not given here.
The target in assay [5] is T1, Tubulin. Nature of the assay: Inhibition of tubulin polymerization using isolated calf brain at 37 degrees C. Type of assay: functional.
In assay [6] the test system is MDA-MB-231. Nature of the assay: Inhibition of estrogen receptor negative MDA-MB 231 breast cancer cell proliferation at 10 uM. Particulars: Homo sapiens. Type of assay: functional, cell-based. A digest of the protocol:
(§1)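 MDA-MB 231 cells grown in McCoy-5a with L-glutamine, gentamycin, NaHCO3 and 5% FCS, 5% CO2, 37 °C. Cells were seeded in 96-well plates and grown 2–3 days, then given medium containing compound; controls had 0.1% DMF. After about 4 days, cells were fixed with 1% glutaric dialdehyde, stained with 0.02% crystal violet, extracted with 70% EtOH, and OD578 was read against initial density.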

In assay [7] the test system is MDA-MB-231. Nature of the assay: Inhibition of estrogen receptor negative MDA-MB 231 breast cancer cell proliferation at 1 uM. Type of assay: functional, cell-based. The note with it: Homo sapiens. In short, it runs like this: as §1
Assay [8] deals with T1, Tubulin. Nature of the assay: Inhibition of tubulin polymerization using isolated calf brain at 26 degrees C. Format: functional.

Tubulin alpha chain (Bos taurus), sequence (P81947 whole entry, looked up): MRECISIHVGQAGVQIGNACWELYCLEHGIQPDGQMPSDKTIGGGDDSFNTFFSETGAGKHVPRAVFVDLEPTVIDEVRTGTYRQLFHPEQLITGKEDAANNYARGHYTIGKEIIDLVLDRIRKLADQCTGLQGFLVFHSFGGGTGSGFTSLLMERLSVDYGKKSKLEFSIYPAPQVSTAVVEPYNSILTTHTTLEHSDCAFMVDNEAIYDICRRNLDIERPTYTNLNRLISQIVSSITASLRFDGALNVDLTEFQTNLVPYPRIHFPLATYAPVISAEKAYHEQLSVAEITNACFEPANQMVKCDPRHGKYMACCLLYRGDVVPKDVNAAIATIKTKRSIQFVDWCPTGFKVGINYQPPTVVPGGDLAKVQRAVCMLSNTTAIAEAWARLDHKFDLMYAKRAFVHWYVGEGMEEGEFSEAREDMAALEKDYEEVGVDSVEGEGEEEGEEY

For orientation: IC50 means the point on the concentration scale where inhibition reaches its midpoint. A high value points to weaker potency. Compound `CCCC1Cc2cc(O)ccc2-c2c(C=O)c3ccc(O)cc3n21` (single isomer, unassigned; (+)) [listing 1 of 2 here] came in with an IC50 at Tubulin [1] of 11000 nM. This counts as double-digit micromolar. In the case of `CCCCC1Cc2cc(OC)ccc2-c2c(C#N)c3ccc(OC)cc3n21` (stereo unspecified), the IC50 with MDA-MB-231 [2] worked out at 3100 nM. As for `CCCCC1Cc2cc(OC)ccc2-c2c(C#N)c3cc(OC)c(OC)cc3n21` (stereo unspecified), the IC50 with MDA-MB-231 [2] stood at 2700 nM. The IC50 values of the last two compounds are within 1.5-fold of each other. With `CCCCC1Cc2cc(OC)ccc2-c2c(CNC)c3ccc(OC)cc3n21` (stereo unspecified), the midpoint of inhibition in the assay with MDA-MB-231 [2], the IC50, lay at 2100 nM. This IC50 and that of the compound before are within 1.5-fold of each other. Compound `CCCCC1Cc2cc(OC)ccc2-c2c(C=O)c3cc(OC)c(OC)cc3n21` (stereo unspecified) gave a half-maximal inhibitory concentration (IC50) with MDA-MB-231 [2] of 9000 nM. Against the preceding compound, the IC50 is about 4.3-fold higher.

As to `CCCCC1Cc2cc(OC)ccc2-c2c(/C=N/Cc3ccccc3)c3ccc(OC)cc3n21` (stereo unspecified), half-maximal inhibition with MDA-MB-231 [2] (IC50) was put at 5700 nM. `CCCCC1Cc2cc(OC)ccc2-c2c(C=O)c3ccc(OC)cc3n21` (stereo unspecified) yielded an IC50 in the assay with MDA-MB-231 [2] of 8700 nM.

The inhibition is how much of the control response was suppressed. Low readings indicate a weak effect, high ones a strong effect. In the case of `CCCC1Cc2cc(O)ccc2-c2c(C=O)c3ccc(O)cc3n21` (single isomer, unassigned; (+)) [listing 2 of 2 here], the inhibition at Tubulin (Bos taurus) was found to be 53%. Regarding `CCCCC1Cc2cc(O)ccc2-c2c(C=O)c3ccc(O)cc3n21` (stereo unspecified), the concentration for half-maximal inhibition (IC50) in the assay on MDA-MB-231 [2] is 1400 nM; in the assay with MCF7, 220 nM. Take `CCCCC1Cc2cc(OC)ccc2-c2c(CNCc3ccccc3)c3ccc(OC)cc3n21` (stereo unspecified): inhibition in the assay with MDA-MB-231 [2] was half-maximal at 7000 nM (IC50). In the assay with MDA-MB-231 [2], `CCCCC1Cc2cc(OC)ccc2-c2c(C(C)=O)c3ccc(OC)cc3n21` (stereo unspecified) registered a 50% inhibitory concentration (IC50) of more than 10000 nM. Still for that read-out and setting: in the case of `CCCC1Cc2cc(OC)ccc2-c2c(C=O)c3ccc(OC)cc3n21` (stereo unspecified) it was more than 10000 nM. Consider `CCCCC1Cc2cc(O)ccc2-c2cc3cc(O)c(O)cc3n21` (stereo unspecified), for which the 50% inhibitory concentration (IC50) in the assay on MDA-MB-231 [2] and with MCF7 was more than 10000 nM in each case. On Tubulin [1], `CCCCC1Cc2cc(O)ccc2-c2c(C=O)c3ccc(O)cc3n21` (single isomer, unassigned; (-)) [listing 1 of 2 here] registered an IC50 of more than 60000 nM. On to `CCCCC1Cc2cc(O)ccc2-c2c(C#N)c3ccc(O)cc3n21` (stereo unspecified), for which the IC50 in the assay on MDA-MB-231 [3] came to 300 nM; on Tubulin [5], 13000 nM; in the assay with MCF7 it was 540 nM. In addition, in assay [4], the inhibition turned out to be 48%.

In the assay on MDA-MB-231 [2], `CC[C@]1(O)C[C@@H]2CN(CCc3c([nH]c4ccccc34)[C@@](C(=O)OC)(c3cc4c(cc3OC)N(C)[C@H]3[C@@](O)(C(=O)OC)[C@H](OC(C)=O)[C@]5(CC)C=CCN6CC[C@]43[C@@H]65)C2)C1` [VINBLASTINE] showed an IC50 of 11 nM. `CCCC1Cc2cc(O)ccc2-c2c(C=O)c3ccc(O)cc3n21` (stereo unspecified): the IC50 was found to be 300 nM in the assay with MDA-MB-231 [2] and 290 nM with MCF7. Regarding `CCC1Cc2cc(O)ccc2-c2c(C=O)c3ccc(O)cc3n21` (stereo unspecified), the IC50 came out at 2800 nM in the assay on MDA-MB-231 [2] and 2500 nM in the assay with MCF7. Take `COc1cc2c(cc1O)CC[C@@H]1[C@@H]2CC[C@]2(C)[C@@H](O)CC[C@@H]12` [2-METHOXYESTRADIOL]: the inhibition in [4] came out at 44%. Besides, the half-maximal inhibitory concentration (IC50) came to 60000 nM against Tubulin [1], 5000 nM with MDA-MB-231 [6], 250 nM in the assay on MDA-MB-231 [7] and 12000 nM at Tubulin [8]. In the assay on MCF7, `CC/C(=C(\c1ccccc1)c1ccc(OCCN(C)C)cc1)c1ccccc1` [TAMOXIFEN] displayed a 50% inhibitory concentration (IC50) of 150 nM. In other words, the sub-micromolar range.

As for `COc1cc2c(c(OC)c1OC)-c1ccc(OC)c(=O)cc1[C@@H](NC(C)=O)CC2` [COLCHICINE], in the assay on MDA-MB-231 [2], 30 nM corresponded to half-maximal inhibition (IC50). In other words, the double-digit nanomolar range. `CCCCC1Cc2cc(O)ccc2-c2c(C=O)c3ccc(O)cc3n21` (stereo in doubt; (+)-6c) [listing 1 of 2 here] showed an inhibition at Tubulin (Bos taurus) of 69%. In turn, `CCCCC1Cc2cc(O)ccc2-c2c(C=O)c3ccc(O)cc3n21` (stereo in doubt; (+)-6c) [listing 2 of 2 here] returned a concentration for half-maximal inhibition (IC50) at Tubulin [1] of 3100 nM.

As for `CCCCC1Cc2cc(O)ccc2-c2c(C(C)=O)c3ccc(O)cc3n21` (stereo unspecified), the half-maximal inhibitory concentration (IC50) in the assay on MDA-MB-231 [2] came out at 2200 nM; in the assay with MCF7 it was 2500 nM. Turning to `CCCC1Cc2cc(O)ccc2-c2c(C=O)c3ccc(O)cc3n21` (single isomer, unassigned; (-)) [listing 1 of 2 here], at Tubulin (Bos taurus), the inhibition stood at 27%. With `CCCCC1Cc2cc(O)ccc2-c2c(/C=N/Cc3ccccc3)c3ccc(O)cc3n21` (stereo unspecified), the IC50 stood at 2100 nM with MDA-MB-231 [2] and 260 nM in the assay with MCF7. As for `CCCC1Cc2cc(O)ccc2-c2c(C=O)c3ccc(O)cc3n21` (single isomer, unassigned; (-)) [listing 2 of 2 here], at Tubulin [1], the IC50 is more than 70000 nM. On Tubulin (Bos taurus), `CCCCC1Cc2cc(O)ccc2-c2c(C=O)c3ccc(O)cc3n21` (single isomer, unassigned; (-)) [listing 2 of 2 here] displayed an inhibition of 22%. In the case of `CCCCC1Cc2cc(OC)ccc2-c2c(C=O)c3cc(OC)ccc3n21` (stereo unspecified), the 50% inhibitory concentration (IC50) in the assay on MDA-MB-231 [2] is more than 10000 nM.

`CCCCC1Cc2cc(OC)ccc2-c2c(/C=N/C)c3ccc(OC)cc3n21` (stereo unspecified) registered an IC50 with MDA-MB-231 [2] of 7800 nM. With `CCCCC1Cc2cc(O)ccc2-c2c(C=O)c3cc(O)c(O)cc3n21` (stereo unspecified), the IC50 in the assay on MDA-MB-231 [2] is 3200 nM; on Tubulin [5], 19000 nM; in the assay with MCF7, more than 10000 nM.

In turn, `CCCCC1Cc2cc(O)ccc2-c2c(C#N)c3cc(O)c(O)cc3n21` (stereo unspecified) registered an inhibition in assay [4] of 54%. Moreover, the IC50 in the assay on MDA-MB-231 [2] was 3400 nM; against Tubulin [5] it was 25000 nM; in the assay with MCF7, 2700 nM. On to `COc1cc([C@@H]2c3cc4c(cc3[C@H](O)[C@H]3COC(=O)[C@H]23)OCO4)cc(OC)c1OC` [PODOFILOX], for which the IC50 in the assay on MDA-MB-231 [2] is 26 nM.

Take `CCCCC1Cc2cc(OC)ccc2-c2cc3cc(OC)c(OC)cc3n21` (stereo unspecified): the IC50 in the assay on MDA-MB-231 [2] was more than 10000 nM. For the compound `CCCCC1Cc2cc(O)ccc2-c2c(C=O)c3cc(O)ccc3n21` (stereo unspecified), the IC50 with MDA-MB-231 [2] was found to be 200 nM; against Tubulin [5] it was 19000 nM; with MCF7 it was 650 nM. Take `CCCCC1Cc2cc(OC)ccc2-c2c(/C=N/O)c3ccc(OC)cc3n21` (stereo unspecified): the half-inhibitory concentration (IC50) in the assay with MDA-MB-231 [2] was more than 10000 nM.
